Results from different studies.
Each line is one published result; the experiments were not run side by side.
Target: Tyrosine-protein kinase CSK (CSK, Homo sapiens, UniProt P41240)

CO[C@@H]1[C@H](N(C)C(=O)c2ccccc2)C[C@H]2O[C@]1(C)n1c3ccccc3c3c4c(c5c6ccccc6n2c5c31)C(=O)NC4
inhibition (enzyme activity, inhibitor; 1 µM): 0%

COc1ccc2oc(-c3ccc4nc(N)oc4c3)c/c(=N\c3ccccc3NC(=O)CCN)c2c1
remaining signal (cell-free assay; 1 µM): 119%

Cc1cc(O)c(-c2ccc([C@@H](C)CN(C)C)cc2)c2c1[nH]c(=O)c1sccc12
inhibition (enzyme activity, inhibitor; 0.1 µM, lysate): 2.59%

Cc1ccc(NC(=O)c2ccnc(C(F)(F)F)c2)cc1-c1cc(OCCO)nc(N2CCOCC2)c1
remaining binding (binding, competition with immobilised ligand; 1 µM): 95%

CC#CC(=O)N1CCC[C@H]1c1nc(-c2ccc(C(=O)Nc3ccccn3)cc2)c2c(N)nccn12
inhibition (enzyme activity, inhibitor; 1 µM): 32%

C1=C/COCc2cc(ccc2OCCN2CCCC2)Nc2nccc(n2)-c2cccc(c2)COC/1
remaining signal (cell-free assay; 0.1 µM): 88%

CN1CCN(C(=O)c2ccc(NC(=O)Nc3ccc(N(C)c4ccnc(Nc5ccc(CS(C)(=O)=O)cc5)n4)cc3)cc2)CC1
remaining binding (binding, competition with immobilised ligand; 1 µM): 62%

C#Cc1cc(-c2cc(Nc3nc(N[C@@H](C)c4ccc(F)cn4)ncc3Cl)n[nH]2)ccc1C=O
inhibition (enzyme activity, inhibitor; 0.2 µM): 14%

CCCCC(=O)Nc1ccc(-c2ccc3ncn(CCC)c(=O)c3c2)cn1
remaining binding (binding, competition with immobilised ligand; 0.5 µM): 94%
